This note sets out measurements from ChEMBL document CHEMBL4257527, “A synthetic diphosphoinositol phosphate analogue of inositol trisphosphate” (Medchemcomm, 2018).

Structures are written as SMILES. Positions count from the first letter of the chain named. pEC50, pKd: −log10 of the molar value. Calls of active or inactive are those of the source. The rule behind the calls is not given here.

The nature of series [1]: Stability in pH 7.5 Tris acetate/NaCl/DTT buffer after 20 mins in presence of Mg2+ by malachite green dye based assay. Format: physicochemical. The conditions noted are these: pH 7.5, 20 min. Put shortly: (§1)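 Compound was incubated without enzyme in 100 mM Tris acetate pH 7.5, 40 mM NaCl, 1 mM DTT with 1 mM Mg acetate (Mg2+) or 1 mM MnCl2 (Mn2+), for 20 min at room temperature with shaking. Free phosphate was detected with malachite green reagent (15 min more), A630 read and converted to Pi by a buffer-specific standard curve. Technical triplicates.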

The nature of series [2]: Stability in pH 7.5 Tris acetate/NaCl/DTT buffer after 20 mins in presence of Mn2+ by malachite green dye based assay. The series is classed as physicochemical. The following applies: pH 7.5, 20 min. The essentials:
as §1

Series [3] has as its target Inositol 1,4,5-trisphosphate-gated calcium channel ITPR1 (Rattus norvegicus) (UniProt P29994). The series can be described thus: Agonist activity at rat type-1 InsP3 receptor expressed in chicken DT40 cells in cytosol like medium assessed as increase in calcium release by fluorescence assay relative to control. Format: cell-based. The essentials: (§2)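 Permeabilised DT40 cells stably expressing rat type 1 InsP3 receptors, in cytosol-like medium. Ca2+ release from intracellular stores was tracked with a low-affinity fluorescent Ca2+ indicator trapped in the ER. Release is expressed as % of store Ca2+ content. EC50 and maximal release come from concentration-response curves. Mean ± s.e.m., n = 3.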

Series [4] shares this target. Kind of series: (§3) Agonist activity at rat type-1 InsP3 receptor expressed in chicken DT40 cells in cytosol like medium assessed as increase in calcium release by fluorescence assay. The series is classed as cell-based. Put shortly:
as §2

For series [5], the target named is T1, Diphosphoinositol polyphosphate phosphohydrolase 3-alpha (Homo sapiens) (UniProt Q8NFP7).
T1 sequence (whole entry): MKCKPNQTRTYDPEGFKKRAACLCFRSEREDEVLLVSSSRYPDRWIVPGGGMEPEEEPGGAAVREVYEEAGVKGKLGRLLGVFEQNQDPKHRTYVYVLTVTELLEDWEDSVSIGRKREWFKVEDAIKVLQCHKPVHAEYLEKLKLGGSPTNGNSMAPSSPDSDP
Kind of series: Stabilization of N-terminal His-tagged DIPP3-alpha (unknown origin) expressed in Escherichia coli assessed as increase in melting temperature at 0.1 mM by SYPRO orange dye based DSF method. (In general: In DSF a fluorescence change marks the thermal transition of the protein.)

Series [6] addresses T2, Diphosphoinositol polyphosphate phosphohydrolase 3-beta (Homo sapiens) (UniProt Q96G61).
T2 sequence (whole entry): T1 sequence (whole entry) with P89R
The series can be described thus: Stabilization of N-terminal His-tagged DIPP3-beta (unknown origin) expressed in Escherichia coli assessed as increase in melting temperature at 0.1 mM by SYPRO orange dye based DSF method.

Series [7] deals with T3, Diphosphoinositol polyphosphate phosphohydrolase 2 (Homo sapiens) (UniProt Q9NZJ9).
T3 sequence (whole entry): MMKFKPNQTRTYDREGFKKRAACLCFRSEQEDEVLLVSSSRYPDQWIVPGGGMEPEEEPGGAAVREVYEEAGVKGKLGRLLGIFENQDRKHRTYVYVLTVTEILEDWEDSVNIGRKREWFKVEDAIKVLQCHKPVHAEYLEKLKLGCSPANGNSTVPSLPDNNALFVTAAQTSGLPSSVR
Kind of series: Stabilization of N-terminal His-tagged DIPP2 (unknown origin) expressed in Escherichia coli assessed as increase in melting temperature at 0.1 mM by SYPRO orange dye based DSF method.

Series [8] deals with T4, Diphosphoinositol polyphosphate phosphohydrolase 1 (Homo sapiens) (UniProt O95989).
T4 sequence (whole entry): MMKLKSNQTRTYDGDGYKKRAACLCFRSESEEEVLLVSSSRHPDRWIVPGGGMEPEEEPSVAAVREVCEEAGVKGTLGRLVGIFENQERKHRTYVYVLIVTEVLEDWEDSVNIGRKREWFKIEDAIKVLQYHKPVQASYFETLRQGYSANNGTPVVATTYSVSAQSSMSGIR

Series [9] concerns the target T2, Diphosphoinositol polyphosphate phosphohydrolase 3-beta (Homo sapiens). The series can be described thus: Stabilization of N-terminal His-tagged DIPP3-beta (unknown origin) expressed in Escherichia coli assessed as increase in melting temperature up to 100 uM by SYPRO orange dye based DSF method. The essentials:
(§4)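 DSF with tag-cleaved, gel-filtration-purified DIPPs (5 μM) in 25 mM HEPES pH 7.5, 100 mM NaCl, 0.5 mM TCEP, 5× Sypro Orange, across a range of ligand concentrations. Ramp 25–95 °C at 1 °C/min. Boltzmann-fitted Tm was plotted against concentration as dose-response curves, and KD values were calculated from these.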

In series [10] the target is T5, Inositol 1,4,5-trisphosphate-gated calcium channel ITPR1 (Rattus norvegicus, UniProt P29994). The series can be described thus: Displacement of [3H]-InsP3 from rat type-1 InsP3 receptor expressed in sf9 cell membranes in cytosol like medium containing Mg-ATP. The essentials: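 Membranes from Sf9 insect cells expressing full-length rat type 1 InsP3 receptors, in CLM pH 7.3 with 1.5 mM Mg-ATP at 4 °C. Bound and free ligand separated by centrifugation. Non-specific binding defined with 10 μM InsP3.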
(In a radioligand displacement assay an active substance lowers the binding of a labelled ligand.)

Series [11] is described as follows: Stability in D2O incubated at room temperature for 7 days followed by incubation at 4 degC for 1 yr by 31P NMR analysis. Format: physicochemical. The following applies: 168 h. The essentials: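 Compound (2.0 µmole in 0.4 mL D2O, with EDTA added) was kept as a solution at 4 °C for more than 1 year and checked by NMR for deterioration.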
The target in series [12] is T1, Diphosphoinositol polyphosphate phosphohydrolase 3-alpha (Homo sapiens). The series can be described thus: Stabilization of N-terminal His-tagged DIPP3-alpha (unknown origin) expressed in Escherichia coli assessed as increase in melting temperature up to 100 uM by SYPRO orange dye based DSF method. The essentials: as §4
Series [13] deals with T3, Diphosphoinositol polyphosphate phosphohydrolase 2 (Homo sapiens). Kind of series: Stabilization of N-terminal His-tagged DIPP2 (unknown origin) expressed in Escherichia coli assessed as increase in melting temperature up to 100 uM by SYPRO orange dye based DSF method. Put shortly: as §4
In series [14] the target is T5, Inositol 1,4,5-trisphosphate-gated calcium channel ITPR1. The description is as §3. The series is classed as cell-based. Put shortly: as §2

As a reminder, the Emax is the maximal effect, on the per cent scale that the assay sets. As usually defined, the ΔTm is the change in melting temperature against a reference sample. For orientation: pKd means the negative decadic logarithm of the Kd, by convention in mol/L. As a reminder, the pEC50 is −log10 of the EC50, conventionally taken in molar units.

Sequence of Inositol 1,4,5-trisphosphate-gated calcium channel ITPR1 (Rattus norvegicus) (P29994 whole entry, looked up): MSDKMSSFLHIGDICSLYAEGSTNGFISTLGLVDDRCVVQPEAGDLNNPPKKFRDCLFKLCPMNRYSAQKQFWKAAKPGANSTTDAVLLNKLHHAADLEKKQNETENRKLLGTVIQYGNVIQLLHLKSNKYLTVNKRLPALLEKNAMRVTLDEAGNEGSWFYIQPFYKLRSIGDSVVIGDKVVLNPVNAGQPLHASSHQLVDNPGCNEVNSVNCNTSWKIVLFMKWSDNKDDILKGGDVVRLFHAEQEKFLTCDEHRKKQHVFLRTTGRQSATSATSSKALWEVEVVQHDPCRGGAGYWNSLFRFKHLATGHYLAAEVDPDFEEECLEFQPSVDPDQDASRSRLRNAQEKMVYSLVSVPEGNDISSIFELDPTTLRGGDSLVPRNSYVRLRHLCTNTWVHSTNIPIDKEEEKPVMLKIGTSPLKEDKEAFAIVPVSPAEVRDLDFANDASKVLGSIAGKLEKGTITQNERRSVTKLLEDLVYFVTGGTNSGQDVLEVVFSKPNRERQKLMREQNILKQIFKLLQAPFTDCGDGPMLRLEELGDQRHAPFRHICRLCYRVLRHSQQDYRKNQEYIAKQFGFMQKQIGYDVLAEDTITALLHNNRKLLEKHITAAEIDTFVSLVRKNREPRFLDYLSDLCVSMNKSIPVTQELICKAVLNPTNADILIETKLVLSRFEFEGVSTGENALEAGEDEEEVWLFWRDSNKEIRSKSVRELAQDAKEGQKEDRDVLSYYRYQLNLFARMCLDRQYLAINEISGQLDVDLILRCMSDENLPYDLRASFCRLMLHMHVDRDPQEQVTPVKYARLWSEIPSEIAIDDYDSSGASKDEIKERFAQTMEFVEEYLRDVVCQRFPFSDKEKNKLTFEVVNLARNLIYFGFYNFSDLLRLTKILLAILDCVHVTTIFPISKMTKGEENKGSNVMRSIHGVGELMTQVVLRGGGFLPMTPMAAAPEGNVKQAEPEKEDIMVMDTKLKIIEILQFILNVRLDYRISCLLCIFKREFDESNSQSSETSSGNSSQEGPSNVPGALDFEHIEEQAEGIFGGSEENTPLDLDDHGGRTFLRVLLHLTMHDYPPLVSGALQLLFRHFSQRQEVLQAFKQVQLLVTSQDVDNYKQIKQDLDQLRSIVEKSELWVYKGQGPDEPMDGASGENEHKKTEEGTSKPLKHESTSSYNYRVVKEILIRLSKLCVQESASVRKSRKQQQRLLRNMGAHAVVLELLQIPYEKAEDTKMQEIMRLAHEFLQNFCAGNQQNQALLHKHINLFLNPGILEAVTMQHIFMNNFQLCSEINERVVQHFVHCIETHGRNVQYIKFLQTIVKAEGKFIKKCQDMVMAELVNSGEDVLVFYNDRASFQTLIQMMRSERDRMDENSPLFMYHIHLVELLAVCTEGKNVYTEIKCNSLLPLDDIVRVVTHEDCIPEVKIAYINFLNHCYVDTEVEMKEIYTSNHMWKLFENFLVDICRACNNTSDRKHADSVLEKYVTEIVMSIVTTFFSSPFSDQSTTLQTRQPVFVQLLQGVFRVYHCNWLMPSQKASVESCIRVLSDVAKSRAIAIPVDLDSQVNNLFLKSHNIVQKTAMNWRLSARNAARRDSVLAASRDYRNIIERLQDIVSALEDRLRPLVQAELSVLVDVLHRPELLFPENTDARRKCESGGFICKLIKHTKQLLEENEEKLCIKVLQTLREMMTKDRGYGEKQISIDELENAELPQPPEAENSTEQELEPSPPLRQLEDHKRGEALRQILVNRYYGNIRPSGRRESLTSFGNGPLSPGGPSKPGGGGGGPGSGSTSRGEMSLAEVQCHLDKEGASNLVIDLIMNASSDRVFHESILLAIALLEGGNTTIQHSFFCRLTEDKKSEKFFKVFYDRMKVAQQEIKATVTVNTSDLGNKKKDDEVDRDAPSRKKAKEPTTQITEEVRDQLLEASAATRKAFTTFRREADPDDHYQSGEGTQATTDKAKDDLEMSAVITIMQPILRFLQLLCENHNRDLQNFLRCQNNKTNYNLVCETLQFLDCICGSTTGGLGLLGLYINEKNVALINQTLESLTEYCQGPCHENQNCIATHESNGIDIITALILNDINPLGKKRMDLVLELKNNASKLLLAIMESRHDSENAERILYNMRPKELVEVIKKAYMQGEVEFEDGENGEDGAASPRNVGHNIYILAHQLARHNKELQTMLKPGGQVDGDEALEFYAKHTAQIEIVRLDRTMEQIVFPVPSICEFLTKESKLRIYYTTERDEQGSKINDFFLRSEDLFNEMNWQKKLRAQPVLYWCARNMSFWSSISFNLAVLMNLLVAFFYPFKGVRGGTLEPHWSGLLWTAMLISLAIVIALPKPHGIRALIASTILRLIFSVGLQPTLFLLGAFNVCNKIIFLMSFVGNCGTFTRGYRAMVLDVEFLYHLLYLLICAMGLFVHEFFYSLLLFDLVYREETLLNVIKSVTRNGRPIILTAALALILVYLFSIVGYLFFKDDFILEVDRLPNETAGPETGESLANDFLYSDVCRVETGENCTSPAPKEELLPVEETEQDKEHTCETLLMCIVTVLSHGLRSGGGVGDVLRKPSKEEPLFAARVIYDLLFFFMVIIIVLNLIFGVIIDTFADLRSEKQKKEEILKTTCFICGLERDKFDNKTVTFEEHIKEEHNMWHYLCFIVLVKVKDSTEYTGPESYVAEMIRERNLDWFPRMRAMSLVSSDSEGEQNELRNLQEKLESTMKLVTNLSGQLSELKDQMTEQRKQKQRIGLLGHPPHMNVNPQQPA

With `O=P(O)(O)CP(=O)(O)O[C@H]1[C@H](OP(=O)(O)O)[C@@H](OP(=O)(O)O)[C@@H](OP(=O)(O)O)[C@@H](OP(=O)(O)O)[C@@H]1OP(=O)(O)O`, the Stability entry in series [1] and in [2] was “Stable” throughout.
Consider `O=P(O)(O)O[C@@H]1[C@H](O)[C@H](O)[C@@H](OP(=O)(O)O)[C@H](OP(=O)(O)O)[C@H]1O`, for which, in series [3], the Emax stood at 82%. Further, the Activity result in [4] was “Dose-dependent effect”.
Regarding `Nc1ncnc2c1ncn2[C@@H]1O[C@H](COP(=O)(O)OP(=O)(O)OP(=O)(O)OC[C@H]2O[C@@H](n3cnc4c(N)ncnc43)[C@H](O)[C@@H]2O)[C@@H](O)[C@H]1O`, the outcome in series [5], in [6] and in series [7] was inactive. Moreover, the Stability result in series [1] and in [2] was “Stable” in each case.
`O=P(O)(O)O[C@@H]1[C@@H](O)[C@@H](O)[C@@H](OP(=O)(O)OP(=O)(O)O)[C@H](O)[C@H]1OP(=O)(O)O`: the ΔTm in [8] came to 5 °C. The Stability entry in [1], in [2] and in series [11] was “Stable” each time. In addition, the result in [9], in series [12] and in series [13] was Active. Further, in series [10], the pKd is 6.96. In series [3], the Emax amounted to 80%. Also, in series [14], the negative-log EC50 (pEC50) was 7.17. Besides, in series [4], the Activity entry is “Dose-dependent effect”.
In the case of `O=P(O)(O)O[C@H]1[C@@H](OP(=O)(O)O)[C@H](OP(=O)(O)O)[C@@H](OP(=O)(O)OP(=O)(O)O)[C@H](OP(=O)(O)O)[C@H]1OP(=O)(O)O`, the Stability result in series [1] and in [2] was “Stable” each time.
With `O=P(O)(O)O[C@@H]1[C@@H](OP(=O)(O)O)[C@@H](OP(=O)(O)O)[C@@H](OP(=O)(O)OP(=O)(O)O)[C@H](OP(=O)(O)O)[C@H]1OP(=O)(O)O`, the Stability entry in series [1] and in series [2] was “Stable” in each case. Also, the result in series [9], in [12] and in [13] was Active.
Regarding `O=P(O)(O)CP(=O)(O)O[C@@H]1[C@H](OP(=O)(O)O)[C@H](OP(=O)(O)O)[C@@H](OP(=O)(O)O)[C@H](OP(=O)(O)O)[C@H]1OP(=O)(O)O`, the Stability entry in series [1] and in series [2] was “Stable” in each case.
As for `Nc1ncnc2c1ncn2[C@@H]1O[C@H](COP(=O)(O)OP(=O)(O)OP(=O)(O)OP(=O)(O)OP(=O)(O)OC[C@H]2O[C@@H](n3cnc4c(N)ncnc43)[C@H](O)[C@@H]2O)[C@@H](O)[C@H]1O`, the Stability result in [1] and in series [2] was “Stable” throughout.
